Test results: ChEMBL document CHEMBL1129311, “Antitumor agents. 166. Synthesis and biological evaluation of 5,6,7,8-substituted-2-phenylthiochromen-4-ones” (J Med Chem, 1996)
In brackets after ≈: the same amount, converted by molar mass. Activity calls are given as the source filed them. No cut-off for these calls is given here.

Experiments:
H9 [1] = assay: Effective dose against growth of HIV infected H9 lymphocytes; type: functional; details: Homo sapiens, read-out: ED50 (the source's name)
H9 [2] = assay: Inhibitory activity against growth of uninfected H9 lymphocytes; type: functional, cell-based; details: Homo sapiens
Method in brief: (§1)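 Uninfected H9 cultures exposed to compound diluted in medium for 4 days at 37 °C. Cell density counted in a Coulter counter; IC₅₀ determined.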

[3] = Therapeutic index valued has been determined in H9 cells; type: cell-based; details: human, read-out: Therapeutic index
A549 = assay: Effective dose against 50% reduction in Human lung carcinoma (A-549) cell number after 3-day incubation.; type: functional, cell-based
HCT-8 [4] = assay: Effective dose against 50% reduction in Human ileocecal carcinoma (HCT-8) cell number after 3-day incubation.; type: functional, cell-based
KB [5] = assay: Effective dose against 50% reduction in Human epidermoid carcinoma of the nasopharynx (KB) cell number after 3-day incubation; - indicates inactive; type: functional, cell-based
P388 [6] = assay: Effective dose against 50% reduction in Murine leukemia (P-388) cell number after 3-day incubation; - indicates inactive; type: functional, cell-based; details: Mus musculus
TE-671 [7] = assay: Effective dose against 50% reduction in Human CNS tumor (TE671) cell number after 3-day incubation; - indicates inactive; type: functional, cell-based
RPMI [8] = assay: Effective dose against 50% reduction in Human melanoma (RPMI)cell number after 3-day incubation; - indicates inactive; type: functional, cell-based
H9 [9] = assay: Effective dose against growth of HIV infected H9 lymphocytes by 50%; type: functional; details: Homo sapiens, read-out: ED50 (the source's name)
H9 [10] = assay: Inhibitory activity against growth of uninfected H9 lymphocytes by 50%; type: functional, cell-based; details: Homo sapiens; method in brief: as §1
KB [11] = assay: Effective dose against Human epidermoid carcinoma of the nasopharynx; - indicates inactive; type: functional, cell-based
RPMI [12] = assay: Effective dose against 50% reduction in Human melanoma(RPMI) cell number after 3-day incubation; type: functional; details: 72 h, read-out: ED50 (the source's name)
H9 [13] = assay: Effective dose against H9 cell lines; type: functional, cell-based; details: Homo sapiens
RPMI [14] = assay: Effective dose against 50% reduction in Human melanoma (RPMI)cell number after 3-day incubation; type: functional; details: 72 h, read-out: ED50 (the source's name)
TE-671 [15] = assay: Effective dose against 50% reduction in Human CNS tumor (TE671) cell number after 3-day incubation; type: functional; details: TE-671, 72 h, read-out: ED50 (the source's name)
[16] = target: T1, DNA topoisomerase 1 (Homo sapiens) (UniProt P11387); assay: Inhibitory activity against DNA topoisomerase I at dose 100 uM
T1 sequence (whole entry): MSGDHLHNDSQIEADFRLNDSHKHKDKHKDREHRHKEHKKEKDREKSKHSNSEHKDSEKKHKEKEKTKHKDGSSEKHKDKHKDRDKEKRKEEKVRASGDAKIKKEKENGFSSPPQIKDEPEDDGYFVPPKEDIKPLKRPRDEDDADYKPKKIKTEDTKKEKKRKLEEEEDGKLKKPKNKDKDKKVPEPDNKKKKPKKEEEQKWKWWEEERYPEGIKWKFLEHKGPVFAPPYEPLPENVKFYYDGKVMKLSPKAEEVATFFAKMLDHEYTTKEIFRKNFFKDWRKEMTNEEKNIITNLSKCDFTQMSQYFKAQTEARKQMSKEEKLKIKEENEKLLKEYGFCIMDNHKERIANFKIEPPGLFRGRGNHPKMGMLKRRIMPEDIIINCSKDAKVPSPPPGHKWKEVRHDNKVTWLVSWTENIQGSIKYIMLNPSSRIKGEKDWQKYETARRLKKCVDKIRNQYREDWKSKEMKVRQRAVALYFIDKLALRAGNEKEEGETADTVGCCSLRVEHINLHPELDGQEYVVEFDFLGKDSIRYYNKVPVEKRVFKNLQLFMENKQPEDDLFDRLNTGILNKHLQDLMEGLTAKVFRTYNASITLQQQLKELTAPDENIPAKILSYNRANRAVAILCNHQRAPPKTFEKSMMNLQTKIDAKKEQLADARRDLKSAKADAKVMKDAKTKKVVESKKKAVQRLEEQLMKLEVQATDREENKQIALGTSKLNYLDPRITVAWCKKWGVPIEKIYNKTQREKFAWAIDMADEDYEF
Method in brief: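 Topo I activity read as ATP-independent relaxation of supercoiled plasmid DNA. Test compound at 100 µM; % inhibition is relative to enzyme and DNA control reactions. Camptothecin served as the positive inhibitor control.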

[17] = target: DNA topoisomerase II (Homo sapiens) (UniProt P11388+Q02880); assay: Inhibitory activity against DNA topoisomerase II at dose 100 uM; type: protein assay
Method in brief: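 Topo II activity read as ATP-dependent unknotting of P4 DNA. Test compound at 100 µM; % inhibition is relative to enzyme and DNA control reactions. VP-16 served as the reference inhibitor.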

P388 [18] = assay: Effective dose against 50% reduction in Murine leukemia (P-388) cell number after 3-day incubation; type: functional; details: Mus musculus, P388, 72 h; read-out: ED50 (the source's name)
KB [19] = assay: Cellular protein-linked DNA breaks in KB oral carcinoma cell culture treated in triplicate at 50 uM for 1 hr; type: functional, Homo sapiens
Method in brief: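 Read-out is potassium-SDS precipitable cpm in treated KB cultures, expressed as fold.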

HCT-8 [20] = assay: Effective dose against 50% reduction in Human ileocecal carcinoma (HCT-8) cell number after 3-day incubation; type: functional; details: HCT-8, 72 h, read-out: ED50 (the source's name)
KB [21] = assay: Effective dose against 50% reduction in Human epidermoid carcinoma of the nasopharynx (KB) cell number after 3-day incubation; type: functional; details: 72 h, read-out: ED50 (the source's name)

| Structure (SMILES) | EC50 (H9 [1]) | IC50 (H9 [2]) | selectivity ratio [3] | ED50 (A549) | ED50 (HCT-8 [4]) | ED50 (KB [5]) | ED50 (P388 [6]) | ED50 (TE-671 [7]) | ED50 (RPMI [8]) | other results |
| --- | --- | --- | --- | --- | --- | --- | --- | --- | --- | --- |
| Nc1ccc2sc(-c3ccccc3)cc(=O)c2c1 | 7 µg/mL (≈ 27.6 µM) | 7.5 µg/mL (≈ 29.6 µM) | 1.1 | – | – | – | – | – | – | – |
| Oc1cc(-c2ccccc2)nc2c(S)cccc12 | 12 µg/mL (≈ 47.4 µM) | 35 µg/mL (≈ 138 µM) | 2.9 | – | – | – | – | – | – | – |
| COc1ccc2sc(-c3ccccc3)cc(=O)c2c1 | – | – | – | inactive | inactive | inactive | inactive | inactive | inactive | – |
| COc1cccc2sc(-c3ccccc3)cc(=O)c12 | – | – | 1 | inactive | inactive | – | inactive | inactive | – | EC50 (H9 [9]): 7 µg/mL (≈ 26.1 µM); IC50 (H9 [10]): 7 µg/mL (≈ 26.1 µM); ED50 (KB [11]): inactive; EC50 (RPMI [12]): 5.5 µg/mL (≈ 20.5 µM) |
| O=c1cc(-c2ccccc2)oc2cc(O)cc(O)c12 [CHRYSIN] | – | – | 9 | – | – | – | – | – | – | EC50 (H9 [13]): 5 µM |
| O=c1cc(-c2ccccc2)sc2ccc(O)cc12 | – | – | 4.2 | inactive | inactive | inactive | inactive | – | – | EC50 (H9 [9]): 9.5 µg/mL (≈ 37.4 µM); IC50 (H9 [10]): 40 µg/mL (≈ 157 µM); EC50 (RPMI [14]): 0.55 µg/mL (≈ 2.16 µM); EC50 (TE-671 [15]): 2.87 µg/mL (≈ 11.3 µM) |
| CC(=O)Oc1ccc2c(=O)cc(-c3ccccc3)sc2c1 | 80 µg/mL (≈ 270 µM) | 45 µg/mL (≈ 152 µM) | 0.6 | inactive | inactive | inactive | inactive | inactive | inactive | – |
| Nc1cccc2sc(-c3ccccc3)cc(=O)c12 | 20 µg/mL (≈ 78.9 µM) | 50 µg/mL (≈ 197 µM) | 2.5 | inactive | inactive | inactive | – | inactive | inactive | inhibition [16]: 100%; inhibition [17]: 0%; EC50 (P388 [18]): 9.31 µg/mL (≈ 36.8 µM); Activity (KB [19]): 1 |
| O=c1cc(-c2ccccc2)sc2cc(O)c(O)cc12 | 0.8 µg/mL (≈ 2.96 µM) | 1.8 µg/mL (≈ 6.66 µM) | 2.3 | inactive | – | – | – | – | – | inhibition [16]: 100%; inhibition [17]: 0%; EC50 (HCT-8 [20]): 1.45 µg/mL (≈ 5.36 µM); EC50 (P388 [18]): 4.51 µg/mL (≈ 16.7 µM); EC50 (RPMI [14]): 3.92 µg/mL (≈ 14.5 µM); EC50 (TE-671 [15]): 5.5 µg/mL (≈ 20.3 µM); Activity (KB [19]): 1; EC50 (KB [21]): 5.5 µg/mL (≈ 20.3 µM) |
| COc1cccc(-c2cc(=O)c3cc(OC)c(OC)cc3s2)c1 | – | – | – | inactive | – | – | – | inactive | – | EC50 (HCT-8 [20]): 6.35 µg/mL (≈ 19.3 µM); EC50 (P388 [18]): 0.61 µg/mL (≈ 1.86 µM); EC50 (RPMI [14]): 5.5 µg/mL (≈ 16.7 µM); EC50 (KB [21]): 5.5 µg/mL (≈ 16.7 µM) |
| O=c1cc(-c2ccccc2)sc2cc(O)ccc12 | 7 µg/mL (≈ 27.5 µM) | 40 µg/mL (≈ 157 µM) | 5.7 | inactive | inactive | inactive | inactive | inactive | inactive | – |
